Shown are actives, neighbours in structure and some others; about 2% of the full set was active somewhere.
TROY NFkB inh: inhibitors of TROY-dependent NF-kB signaling | inhibition, % at 10 µM | 360,000 tested, 0.98% active | Q293 LMP1-TROYcd NF-kB luciferase reporter, 4 h;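 active = compounds whose plate-normalised and pattern-corrected inhibition of the luciferase reporter signal at the single screening dose is 50% or more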
EBV LMP1 NFkB: reduces LMP1-driven NF-kappaB luciferase signal; LMP1-induced NF-kappaB luciferase reporter cells, luminescence; inhibition, % at 12.5 µM; 350,000 tested, 0.69% active; AID 504558; in the data active = inhibition above about 41%
NR2E3 ag-1: activates human NR2E3 receptor | CHO-S Gal4-NCOR/VP16-NR2E3 two-hybrid, luciferase | AID 602229 | inhibition of corepressor binding, % at 3.98 µM | Q9Y5X4 | 360,000 tested, 0.35% active;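 active = inhibition above the mean of all tested compounds plus 3 SD, cut at about 70% in these data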;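 also: higher means lower luciferase signal from less NR2E3 corepressor binding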
Target sequence (Q9Y5X4 whole entry, looked up, the tested form may be a part): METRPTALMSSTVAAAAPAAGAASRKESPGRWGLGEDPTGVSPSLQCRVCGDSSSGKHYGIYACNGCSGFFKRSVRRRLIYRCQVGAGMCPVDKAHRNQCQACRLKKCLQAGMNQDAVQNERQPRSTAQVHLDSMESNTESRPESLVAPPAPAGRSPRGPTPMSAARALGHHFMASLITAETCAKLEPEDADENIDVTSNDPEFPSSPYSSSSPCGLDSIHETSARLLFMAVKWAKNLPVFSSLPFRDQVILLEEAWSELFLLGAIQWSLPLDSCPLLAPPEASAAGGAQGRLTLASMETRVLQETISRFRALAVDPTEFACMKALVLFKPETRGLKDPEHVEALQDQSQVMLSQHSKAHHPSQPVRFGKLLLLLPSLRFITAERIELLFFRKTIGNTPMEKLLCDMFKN
HIF act: HIF pathway transcriptional activation | U2OS HRE-luciferase reporter, luminescence; normalized: DMSO 0%, desferrioxamine 100% | activation, % at 7.5 µM (by protocol) | 300,000 tested, 0.32% active | AID 1910;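 active = mean activation of at least 10% of the iron chelator positive control signal, with at least half of replicates also reaching 10%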
NR2E3 ag-2: activates human photoreceptor nuclear receptor NR2E3; Q9Y5X4; GST-NR2E3/biotin-RetCOR TR-FRET, 1536-well; inhibition of corepressor binding, % at 4.78 µM; 320,000 tested, 0.12% active;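 active = percent inhibition above the cutoff of mean plus 3 SD of all tested compounds, set per screening campaign, cut at about 20% in these data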
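Material: NR2E3–RetCOR corepressor complex / Amount: 1.35 nM GST-NR2E3 / Medium: Tris pH 7.5 / Compound: single nominal compound dose of 4.8 µM / Incubation: 5 h at 4 °C / Technique: TR-FRET, Eu(K)-anti-GST donor, streptavidin-D2 acceptor, ex 340, em 617/671 nm / Read-out basis: percent loss of FRET ratio relative to control wells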
NR2E3 ag conf: confirmation of human NR2E3 agonists; CHO-S mammalian two-hybrid NR2E3-NCOR, luciferase luminescence; inhibition, % at 3.98 µM; shares compounds with NR2E3 ag-1; 2,300 tested, 51% active; AID 624378;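 active = average inhibition above a cutoff equal to the mean inhibition of all tested compounds plus one SD, cut at about 70% in these data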
VP16 counter: reduces GAL4-VP16 reporter signal in NR2E3 counterscreen; shares compounds with NR2E3 ag-1; CHO-S GAL4-VP16 luciferase reporter, luminescence; inhibition, % at 3.98 µM; 2,300 tested, 29% active;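 active = mean inhibition above a cutoff equal to the average over all tested compounds plus one standard deviation, cut at about 70% in these data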;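 also: luciferase from a UAS reporter driven by GAL4-VP16 transactivation; higher means less reporter light so more repression of VP16 activity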
Hits are given with their value; - = inactive; . = no result shown.

SMILES	TROY NFkB inh	EBV LMP1 NFkB	NR2E3 ag-1	HIF act	NR2E3 ag-2	NR2E3 ag conf	VP16 counter
COc1ccc(/C=N/NC(=O)CSCC(=O)Nc2ccccc2)cc1	-	-	-	-	-	.	.
COc1ccc(NS(=O)(=O)c2ccc(NC(=O)C3CC3)cc2)cc1	-	-	-	-	-	-	-
CCOC(=O)C1=C[C@@H](C2CCCCC2)N(S(=O)(=O)c2ccc([N+](=O)[O-])cc2)[C@H]1c1ccccc1	-	.	74	.	.	-	-
COc1ccc(C2C(C(=O)c3ccc(C)o3)=C(O)C(=O)N2Cc2cccnc2)cc1 (stereo not drawn)	-	-	-	-	-	.	.
O=C1CCCN1CCCNS(=O)(=O)c1ccc(F)cc1F	-	-	-	-	-	.	.
CCOc1ccc(S(=O)(=O)n2cnc3cc(C)c(C)cc32)cc1	-	-	-	-	-	83.3	76.0
O=C(CN1C(=O)/C(=C2/SC(=S)N(CCS(=O)(=O)O)C2=O)c2ccccc21)Nc1cccc(Br)c1	-	-	-	.	.	.	.
CC1C(=O)N(Cc2cn(CCC3OCCCO3)nn2)CCS(=O)(=O)N1Cc1ccc(-c2ccc(Cl)c(Cl)c2)cc1 (stereo not drawn)	-	-	-	.	.	93.2	77.3
COc1cccc(/C=C2/SC(=S)N(CCCC(=O)Nc3ccc(O)cc3)C2=O)c1	-	-	-	-	-	-	-
C[C@H](NC(=O)c1nc[nH]c1C(=O)NCc1ccc(CNC(=O)OC(C)(C)C)cc1)c1ccccc1	-	-	-	.	-	.	.
COc1ccc(S(=O)(=O)Nc2ccc(Cc3ccncc3)cc2)cc1OC	-	-	-	-	-	71.6	-
COc1ccc(C(=O)Nc2nc3ccccc3s2)c(OC)c1	85.2	85.2	97.4	-	-	89.3	86.1
COc1ccc(NC(=O)CSc2nnc(Cn3nnc4ccccc43)n2C)cc1	-	-	-	.	-	.	.
CCCCNC(=O)CCn1ccc2cc(S(=O)(=O)N3CCCC3)ccc21	-	-	-	.	-	.	.
COc1ccccc1C(=O)Nc1nc2ccccc2s1	84.9	85.3	-	-	-	-	-
Cc1nc(NC(=O)c2c(-c3ccccc3Cl)noc2C)sc1C	-	-	79	-	-	80	-
CCSc1nsc(NC(=O)Nc2cccc(F)c2)n1	-	-	93	-	-	99	84
Cc1ccc2sc(NC(=O)CSc3nc(C)cc(C)c3C#N)nc2c1	-	-	-	-	-	.	.
COc1cccc2sc(Nc3nnc(-c4ccccc4Cl)o3)nc12	-	-	-	-	-	.	.
O=C(COc1ccccc1-c1ccccc1)NN=C1CCCC1	-	-	-	-	-	-	-
CCCCCCC[C@@H](C/C=C/CCC(=O)N(C)C/C(=C/Cl)C/C(=C\C(=O)N1C[C@H](O)CC1=O)OC)OC	-	-	-	.	.	-	-
CC(C)(C)C(=O)Nc1cc2nn(-c3ccccc3)nc2cc1Cl	91	75	92	.	.	75	-
NC(=S)N/N=C/c1c(O)ccc2ccccc12	-	-	75	-	-	-	-
CCCCn1c(N)c(N(CCOC)C(=O)COC(=O)/C=C/c2ccc(Br)cc2)c(=O)[nH]c1=O	-	-	-	-	-	.	.
COc1cccc(CN(C)C(=O)c2cccc(S(=O)(=O)N3CCN(Cc4ccccc4)CC3)c2)c1OC	-	-	-	.	.	-	-
SMILES	TROY NFkB inh	EBV LMP1 NFkB	NR2E3 ag-1	HIF act	NR2E3 ag-2	NR2E3 ag conf	VP16 counter
CCCCN1C=CC(=C2N=c3cccc([N+](=O)[O-])c3=N2)C=C1	-	-	-	-	-	.	.
Cc1ccc(S(=O)(=O)NCc2ccc(C(=O)N3CCN(c4ccc([N+](=O)[O-])cc4)CC3)cc2)cc1	-	-	-	-	-	82.6	-
CCOC(=O)N1CCC(NC(=O)C2CCCN(Cc3nc(-c4cccc(Cl)c4)oc3C)C2)CC1 (stereo not drawn)	-	52.5	84.0	-	-	87.6	-
Cc1ccc(CNC(=O)C2CCC(=O)N(C3CCCC3)C2)c(F)c1F (stereo not drawn)	-	-	-	-	-	.	.
Cn1ncc(Cl)c1C(=O)N1CCN(c2ccc(Cl)c(Cl)c2)CC1	-	-	103	-	-	95	86
O=C(NC1CCCC1)C1c2ccccc2OCC(=O)N1CCc1ccccc1 (stereo not drawn)	-	.	-	.	.	.	.
CCCCN(C(=O)c1oc2ccc(OCC)cc2c1C)c1c(N)n(CCCC)c(=O)[nH]c1=O	-	-	-	-	-	.	.
Cn1cnnc1Sc1nc([N+](=O)[O-])nn1C	-	-	-	-	-	.	.
OCCNc1ncnc2c1ncn2[C@H]1CN(Cc2ccc(-c3ccccc3)cc2)C[C@@H](CO)O1	-	.	-	.	.	.	.
O=C(C[C@H]1C/C=C\C[C@H](NC(=O)OCC2c3ccccc3-c3ccccc32)C(=O)O[C@H](c2ccccc2)CNC1=O)N[C@H](CO)Cc1ccccc1	-	-	-	.	.	.	.
COc1cccc(NC(=O)CN2CCN(S(=O)(=O)c3ccc(F)cc3)CC2)c1	-	-	-	-	-	.	.
CCOC(=O)N1CCN(C(=O)c2ccc(S(=O)(=O)Nc3ccc(C)cc3)cc2)CC1	-	-	-	.	.	81.0	-
COc1ccc(OC)c(NC(=O)CSc2nc(=O)n(Cc3ccccn3)c3c2CCC3)c1	-	-	-	-	-	.	.
COc1cc(NC(=O)c2cccs2)c(C(=O)OCC(=O)NC(=O)NC(C)(C)C)cc1OC	-	-	-	-	-	.	.
CN1CCN(c2ccc(-c3cccc(NC(=O)COc4ccc(Cl)cc4)c3)nn2)CC1	-	-	-	-	-	.	.
COCCn1c(C)c(C)c2c(NCCc3ccccc3)ncnc21	80	-	-	-	.	-	-
CCOc1cc(S(=O)(=O)NCc2ccncc2)ccc1Cl	-	-	88	-	-	97	87
CCOC(=O)C1(C)CCCN1C(=O)c1ccccc1OC (stereo not drawn)	-	.	-	.	.	.	.
C=CC[C@@H](CC(=O)NCCO)C(=O)NC[C@@H](OC(=O)[C@H](CC=C)CC(=O)OC(C)(C)C)c1ccccc1	-	-	-	.	.	.	.
Cc1cc(C(=O)OCC(=O)c2ccc(Br)s2)c(C)o1	.	.	.	-	-	.	.
O=C(c1cnn2c(C(F)(F)F)cc(-c3ccc(F)cc3)nc12)N1CCc2ccccc2C1	-	-	-	-	-	.	.
CCOc1ncccc1C(=O)N(CC)CC(=O)NCc1ccc(Cl)cc1	-	-	-	-	-	.	.
CCOc1ccc2[nH]c3nc(SCC(=O)NCC4CCCO4)nnc3c2c1 (stereo not drawn)	-	-	-	-	-	.	.
CC1C(=O)N(Cc2cn(CC3CCCCC3)nn2)CCS(=O)(=O)N1Cc1ccc(-c2ccc(Cl)cc2)cc1 (stereo not drawn)	-	-	-	.	.	-	-
Cc1ccc(-n2c(-c3nn(C)cc3Cl)n[nH]c2=S)cc1	-	-	-	-	-	.	.
Cc1nc2ccc(NC(=O)c3cc(S(=O)(=O)N(C)c4ccccc4)ccc3Cl)cc2s1	-	-	80	-	-	91	80
COc1ccccc1-n1c(=O)oc2ccc(Cl)cc2c1=O	-	-	73	.	-	96	-
O=C(NCC(c1ccco1)N1CCCC1)c1ccc(Cl)c(S(=O)(=O)N2CCc3ccccc32)c1 (stereo not drawn)	-	-	-	.	-	-	-
